# ABCB6 inh MLPCN: blocks the human ABCB6 transporter; Q9NP58; fluorescence ratio to DMSO, % at 10 µM; K562-ABCB6 porphyrin accumulation, flow cytometry, 1 h; stronger effect = lower value; 0.19% of 360,000 active;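 active means fluorescence ratio to DMSO below 75%, the collection mean minus 3 SD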;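 further: signal is porphyrin accumulated inside mitochondria; 100% equals median channel fluorescence of DMSO control wells; lower ratio means ABCB6 inhibition with less porphyrin fluorescence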
# Target sequence (Q9NP58 whole entry, looked up): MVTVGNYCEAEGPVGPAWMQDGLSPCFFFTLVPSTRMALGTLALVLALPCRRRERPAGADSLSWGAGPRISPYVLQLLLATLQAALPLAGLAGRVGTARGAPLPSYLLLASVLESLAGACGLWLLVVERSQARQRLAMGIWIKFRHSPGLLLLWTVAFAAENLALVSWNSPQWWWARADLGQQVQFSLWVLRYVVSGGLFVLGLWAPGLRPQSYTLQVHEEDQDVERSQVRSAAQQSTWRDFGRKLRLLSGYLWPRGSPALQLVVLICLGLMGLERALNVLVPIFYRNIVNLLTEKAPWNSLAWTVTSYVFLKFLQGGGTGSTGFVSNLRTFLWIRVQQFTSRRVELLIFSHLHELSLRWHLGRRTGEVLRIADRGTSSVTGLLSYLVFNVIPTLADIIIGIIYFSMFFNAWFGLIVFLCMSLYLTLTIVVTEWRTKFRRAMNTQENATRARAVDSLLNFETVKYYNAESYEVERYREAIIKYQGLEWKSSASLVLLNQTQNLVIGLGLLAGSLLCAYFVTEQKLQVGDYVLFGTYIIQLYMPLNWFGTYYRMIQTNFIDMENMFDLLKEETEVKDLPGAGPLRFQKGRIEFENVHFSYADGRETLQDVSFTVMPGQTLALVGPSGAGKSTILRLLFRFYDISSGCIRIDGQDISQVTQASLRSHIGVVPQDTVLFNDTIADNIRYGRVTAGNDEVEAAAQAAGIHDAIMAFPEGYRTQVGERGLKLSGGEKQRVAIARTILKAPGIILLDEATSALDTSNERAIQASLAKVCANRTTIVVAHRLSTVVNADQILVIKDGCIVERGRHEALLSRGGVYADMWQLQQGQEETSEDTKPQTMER
# Cl transport mod: modulates chloride dependent transport by human KCC2; KCC2 cells, thallium flux FluoZin-2 fluorescence; AID 1456; 2.2% of 190,000 active; B-score of Tl+ flux slope (higher = more flux/activation; lower = inhibition) at 10 µM;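 active means thallium flux slope and its plate-corrected score both differing from the plate sample mean at a set confidence after two filtering rounds, in either direction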;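 further: slope of fluorescence scaled to starting intensity during 10 to 20 s after thallium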
# V-ATPase pH: yeast V-ATPase proton transport regulation by pHLuorin; S. cerevisiae, pHLuorin cytosolic pH fluorescence; response, % at 10 µM; 0.37% of 350,000 active; AID 504577; in the data active means response mostly above about 7.3%, no sharp cut-off; inactive means mostly below about 5.4%; further: actives read high
# Dynein cargo inh: dynein cargo transport inhibition | 3617.4 mouse cells, GR-EGFP nuclear translocation imaging; test concentration mostly 20 µM; stimulated with dexamethasone, 1 µM; stronger effect = lower value | z-score, hits read low | 0.47% of 220,000 active | AID 1381;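 active means plate z-score of nuclear minus cytoplasmic receptor signal below a set negative limit, without overly bright fluorescence or cell loss, cut at about -3.5 in these data, passing the limit was not always enough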;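 further: z-score of nuclear minus cytoplasmic ring GR-EGFP intensity difference per well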
#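 Also added – dexamethasone, 1.0 µM final · Buffer or medium – tet-free, stripped-serum medium · Schedule – induction 48 h, compound 1 h, agonist 30 min · Detection – formaldehyde fixation, Hoechst nuclear stain, 10x automated fluorescence imaging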
# pCIP destab: compounds decreasing mouse p/CIP protein stability. F442A p/CIP-EGFP cells, EGFP fluorescence, 16 h. decrease of EGFP signal, % at 10 µM. 0.01% of 290,000 active;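 active means EGFP signal decrease of at least 30% at 10 µM or well 3 SD below plate mean, unless failing retest; inactive means the rest, including hits failing retest or dose response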
# * marks the source's active call; other numbers are inactive results; . = not tested or not shown. Only a selection was taken, and hits are over-represented in it overall.
SMILES,ABCB6 inh MLPCN,Cl transport mod,V-ATPase pH,Dynein cargo inh,pCIP destab
CC(=O)N(C1=C(Cl)C(=O)c2ccccc2C1=O)C1CCCCC1,117,-0.73,141*,-6*,-44
O=C(NC(=S)Nc1nc2ccccc2s1)c1ccco1,100,37*,0,-1.1,14
O=C(OCc1ccccc1)N1CCC2CC1c1ccc(/C=C/CCCCl)cc12 (stereo not drawn),97,.,.,.,.
CC(C)(c1ccc(O)cc1)c1ccc(O)c(C(=O)O)c1,91,.,0,.,.
CC(=O)Nc1ccc(S(=O)(=O)N2CCN(c3ccc(C)c(Cl)c3)CC2)cc1,95,-0.21,17*,0.86,-8
CCNC(=O)C1(C)CCCN(C(=O)c2cccc(C)c2C)C1 (stereo not drawn),92,.,.,.,.
O=C(O)CCNS(=O)(=O)c1ccc2ccccc2c1,97,1.1,-1,-0.28,-12
Cc1ccc(Sc2ncccc2C(N)=O)cc1,95,.,3,.,.
Cc1ccc(S(=O)(=O)NCCN=C(CN2CCCC2)NS(=O)(=O)c2ccc(C)cc2)cc1,66*,-1,1,0.33,-5
Cc1cccc(-n2c(-c3csc(C(C)C)c3)n[nH]c2=S)c1,98,7.6*,0,0.17,-26
CCN1CCN(C(=O)c2ccc3c(=O)n(C4CCCC4)c(=S)[nH]c3c2)CC1,94,.,2,-0.29,1
O=c1c2ccccc2[nH]c(=S)n1C1CCCCC1,186,69*,-13,-0.68,-10
CC(C)C(C)(C#N)NC(=O)CSc1ncnc2sc(-c3ccccc3)cc12 (stereo not drawn),96,-3.6*,2,0.16,1
CC(C)CNC(=S)NC(=O)c1ccc(F)cc1,97,18*,3,0.36,5
COC(=O)c1cc(=O)n(Cc2ccco2)c(=Nc2ccc(F)cc2)s1,98,0.013,0,-4.6*,5
Cn1cc(/C=C2\SC(=S)N(NC(=O)c3ccccc3Cl)C2=O)c2ccccc21,121,-5.3*,0,-0.64,-22
COCCCN(C(C)=O)c1nc(-c2ccc(OC)cc2)cs1,72*,.,-4,1.5,4
O=C(c1ccccc1CCc1ccccc1)N1CCCC1,95,.,40*,.,3
O=C(CSc1nnc(-c2ccc(O)cc2)n1Cc1ccco1)c1cccs1,96,.,-4,0.47,-9
CCCCn1c(NC(=S)Nc2ccccc2)nc2ccccc21,98,47*,-8,-0.29,-4
CCCCCCn1c(SCC(=O)Nc2cc(C)on2)nc2ccccc2c1=O,106,.,0,0.64,-18
COC(=O)CN1C(c2ccccc2)=Nc2ccc(Cl)cc2C1c1ccccc1 (stereo not drawn),95,-4*,2,0.44,7
CCOC(=O)[C@]12CCCC=C1N(Cc1cccc3ccccc13)C(=O)[C@H](CC(=O)NCCCN1CCCC1=O)C2,97,.,.,.,.
O=C(CSc1nnc(COc2ccccc2)o1)N1CCOCC1,101,0.64,-3,0.18,2
CSCC[C@H](NC(=O)Cc1c(C)c2cc3c(C)c(C)oc3cc2oc1=O)C(=O)N[C@@H](C(=O)O)c1ccccc1,101,.,.,.,.
SMILES,ABCB6 inh MLPCN,Cl transport mod,V-ATPase pH,Dynein cargo inh,pCIP destab
Cc1[nH]n(-c2ccccc2)c(=O)c1/C=N/O,85,.,0,1.1,2
NC(=O)c1cc([N+](=O)[O-])ccc1NCc1ccc(C(=O)O)cc1,101,.,4,.,.
CCCCn1nnc(NC(=S)NC(=O)c2ccc(-c3cccc(Cl)c3Cl)o2)n1,97,34*,4,0.014,-12
C=CCn1c(Cc2cccs2)nnc1SCC(=O)c1cccc(Br)c1,91,-2.5,-3,-0.32,-7
O=C(NCc1ccccc1)C1c2ccccc2OCC(=O)N1Cc1ccccc1 (stereo not drawn),99,.,.,.,.
Cc1ccc(NC(=S)c2nc3ccccc3[nH]2)c(C)c1,99,65*,3,-0.26,-3
Cc1cc(Br)cn2c(Cc3ccsc3)c(-c3ccc(Cl)cc3)nc12,103,.,.,.,.
CCCN(CCC)S(=O)(=O)c1ccc(C(=O)Nc2nnc(-c3cccc(OC)c3)o2)cc1,96,15*,-1,-0.11,-4
Cc1ccc(C(=O)NNC(=S)NC(=O)c2ccc(Cl)cc2Cl)cc1,94,59*,0,0.92,0
CC1(C(=O)Nc2ccccc2)Cc2c(-c3cccc(C(F)(F)F)c3)ccnc2O1 (stereo not drawn),100,.,.,.,.
O=C(Nc1nnc(-c2ccc3c(c2)CCCC3)o1)c1ccccc1Cl,104,50*,2,0.95,-2
Cc1ccccc1Nc1nc(N)nc(CSc2nnnn2-c2ccccc2)n1,97,-0.77,13*,0.22,-12
COc1ccc(Cc2noc(CN(C)CC(O)c3ccccc3)n2)cc1OC (stereo not drawn),93,-0.04,-1,-0.69,7
O=C(/C=C/c1ccc(Cl)cc1)NC(=S)NN1CCCCC1c1cccnc1 (stereo not drawn),.,6.2*,.,1,2
Cc1c(NC(C)c2ccccc2O)c(=O)n(-c2ccccc2)n1C (stereo not drawn),54*,-0.072,2,-0.18,-2
O=C(Cn1c(=O)oc2cc(S(=O)(=O)N3CCCC3)ccc21)Nc1ccccn1,98,.,.,.,.
N#CC(=C1C=CC(=NO)C(Cl)=C1)c1ccccc1,100,.,.,.,.
N#CC(=C(O)COC(=O)CCC1CCCCC1)c1nc2ccccc2[nH]1,102,.,0,.,.
O=C(NCc1cccnc1)c1cccc(S(=O)(=O)N2CCOCC2)c1,93,1.4,15*,-1,-12
COc1ccc(C/C(C)=N/NC(=S)Nc2ccccc2)cc1,102,32*,16,0.24,5
CC(C)OC(=O)c1c(NS(=O)(=O)c2ccccc2)sc2c1CCCC2,89,23*,-8,0.061,-13
CCN1C(=O)[C@H]2[C@@H](c3ccc(C)cc3)N3C(=O)N(c4cccc(Br)c4)C(=O)[C@@]3(Cc3ccccc3)[C@H]2C1=O,99,.,13*,.,.
Cc1ccc(-c2csc3nc[nH]c(=S)c23)cc1C,89,43*,-4,-0.5,27
CN(Cc1ccccc1)C(=S)NC(=O)c1ccc(-c2ccccc2)cc1,97,29*,-8,0.45,-13
COc1ccc(N2C[C@H](Cc3ccccc3)[C@@H](CC(=O)Nc3ccccc3)C2=O)cc1,99,.,-1,.,.
SMILES,ABCB6 inh MLPCN,Cl transport mod,V-ATPase pH,Dynein cargo inh,pCIP destab
CN(C(=O)CSc1nnc(-c2ccc(F)cc2)n1C)C1CCS(=O)(=O)C1 (stereo not drawn),102,.,10*,.,.
O=C(O)C1Sc2[nH]c(=O)sc2C2c3cc(Cl)ccc3OC(=O)C12 (stereo not drawn),94,-0.42,0,-0.46,-27
Cc1ccc(/C=C2\SC(=S)N(C(Cc3ccccc3)C(=O)O)C2=O)cc1 (stereo not drawn),93,-3.5*,3,-1.1,6
COc1ccccc1NC(C)C(=O)N/N=C/c1ccccc1OCc1cccc(Br)c1 (stereo not drawn),100,0.29,-3,-0.36,8
CC1=NN(C(N)=S)C(=O)C1N=Nc1ccc(Cl)cc1Cl (stereo not drawn),89,.,-2,.,0
CC1CCCN(C(C(=O)Nc2ccc3c(c2)OCO3)c2ccccc2)C1 (stereo not drawn),98,0.25,14*,-1,-7
Fc1ccc(NC(=S)N/N=C/c2ccc(F)c(F)c2)c(F)c1,93,20*,4,0.042,-7

# Compound activity as filed in PubChem BioAssay.
